# Article PMC4388048 (Journal of medicinal chemistry, 2015)
# Columns and labels:
# [1] = type: in vivo; settings: CD-1 mice, 10 nmol intravenously, 4 h postinjection, N = 5
# Summary of the method: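 Anesthetised male CD-1 mice (~25 g; ketamine/xylazine i.p.) received test fluorophore intravenously. After 4 h of imaging, urine was collected from the bladder. Urine volume and optical absorbance were measured to estimate the amount of injected dye excreted.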
# [2] = Optical stability in serum; type: in vitro ADME, fetal bovine serum; settings: 100% FBS, pH 7.4, 37 °C, 24 h
# [3] = Optical properties in 100% FBS; type: physicochemical; settings: pH 7.4, 37 °C
# Summary of the method: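 Absorbance (200–1100 nm) and fluorescence (350–1000 nm) spectra were recorded for 1 µM test dye in 100% FBS, pH 7.4, using fibre-optic spectrometers. Excitation was 8 mW from a 655 or 765 nm laser diode, chosen by structure. Quantum yield was calibrated against oxazine 725 in ethylene glycol (QY 19%) and ICG in DMSO (QY 13%), with absorbance matched at 655 and 765 nm.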
# [4] = In vivo biodistribution and clearance by real-time NIR fluorescence imaging; settings: CD-1 mice, 10 nmol intravenously, imaging over 4 h
# Summary of the method: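 Male CD-1 mice (~25 g) were anesthetised with ketamine 100 mg/kg and xylazine 10 mg/kg i.p., then given 10 nmol of test fluorophore intravenously. Real-time FLARE imaging used 760 nm excitation at 11 mW/cm2 with white light (400–650 nm). Colour and NIR images were acquired together at up to 15 Hz. Resected organs were also imaged. Exposure and normalisation were held constant.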
Optical stability in serum [2],uptake in liver [4],Compound,other results
–,–,"CC1(C)C(/C=C/C=C/C=C/C=C2\N(CCCCS(=O)(=O)O)c3ccc4ccccc4c3C2(C)C)=[N+](CCCCS(=O)(=O)[O-])c2ccc3ccccc3c21 [ICG, indocyanine green]",Renal excretion amount in urine [1]: 3 % ID
least stable,–,"Br.Br.CC1(C)C(/C=C/C2=C(Oc3ccc(CCN)cc3)C(=C/C=C3/N(CCC[N+](C)(C)C)c4ccc(S(=O)(=O)[O-])cc4C3(C)C)/CCC2)=[N+](CCC[N+](C)(C)C)c2ccc(S(=O)(=O)[O-])cc21.[Br-] [compound 4, Mono(2-((E)-2-((E)-2-(4-(2-aminoethyl)phenoxy)-3-((E)-2-(3,3-dimethyl-5-sulfonato-1-(3-(trimethylammonio)propyl)-indolin-2-ylidene)ethylidene)cyclohex-1-en-1-yl)vinyl)-3,3-dimethyl-1-(3-(trimethylammonio)propyl)-3H-indol-1-ium-5-sulfonate) Tribromide]",molar extinction coefficient [3]: highest; quantum yield [3]: highest
–,weak uptake in liver,"Br.Br.CC1(C)C(/C=C/C2=C(Sc3ccc(C(=O)O)cc3)C(=C/C=C3/N(CCC[N+](C)(C)C)c4ccc(S(=O)(=O)[O-])cc4C3(C)C)/CCC2)=[N+](CCC[N+](C)(C)C)c2ccc(S(=O)(=O)[O-])cc21.[Br-] [compound 8, Mono(2-((E)-2-((E)-2-((4-carboxyphenyl)thio)-3-((E)-2-(3,3-dimethyl-5-sulfonato-1-(3-(trimethylammonio)propyl)indolin-2-ylidene)ethylidene)cyclohex-1-en-1-yl)vinyl)-3,3-dimethyl-1-(3-(trimethylammonio)propyl)-3H-indol-1-ium-5-sulfonate) Tribromide]",–
increased stability,–,"Mono(2-((E)-2-((E)-2-((4-(aminomethyl)phenyl)thio)-3-((E)-2-(3,3-dimethyl-5-sulfonato-1-(3-(trimethylammonio)propyl)indolin-2-ylidene)ethylidene)cyclohex-1-en-1-yl)vinyl)-3,3-dimethyl-1-(3-(trimethylammonio)propyl)-3H-indol-1-ium-5-sulfonate) Tribromide [compound 11]",–
increased stability,weak uptake in liver,"Mono(2-((E)-2-((E)-2-((4-(carboxymethyl)phenyl)thio)-3-((E)-2-(3,3-dimethyl-5-sulfonato-1-(3-(trimethylammonio)propyl)indolin-2-ylidene)ethylidene)cyclohex-1-en-1-yl)vinyl)-3,3-dimethyl-1-(3-(trimethylammonio)propyl)-3H-indol-1-ium-5-sulfonate) Tribromide [compound 9]",–
